Data taken from ChEMBL document CHEMBL5303300, “EUbOPEN Chemogenomics Library - Multiplex” (2023).
Several values for one entry are separate records, joined by “and”; a condition that tells them apart may be missing. Equal entries are not always repeated.

System: Fibroblast
Assay: Multiplex assay against human fibroblast
Format: toxicity, cell-based
Conditions: number of replicates 2
How it was run: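 Tubulin, mitochondrial-mass and membrane-permeability phenotypes are per cents of healthy-nucleus cells. Cells were gated by CellPathfinder machine learning into Hoechst high-intensity objects or normal cells, normal cells into healthy, pyknosed or fragmented nuclei, and pyknosed cells into mitotic or apoptotic. Before that, live cells stained at seeding with Hoechst33342, BioTracker Green Microtubule Cytoskeleton Dye, MitoTracker Red and Annexin V Alexa Fluor 680 were imaged on a CQ1 microscope at 37°C and 5% CO2 after compound addition.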

[1] = 12 h, 1 µM, compound concentration 1 uM
[2] = 12 h, 10 µM, compound concentration 10 uM
[3] = 24 h, 1 µM, compound concentration 1 uM
[4] = 24 h, 10 µM, compound concentration 10 uM
[5] = 48 h, 1 µM, compound concentration 1 uM
[6] = 48 h, 10 µM, compound concentration 10 uM

CCN(CC)C/C=C/C(=O)Nc1cc2c(Nc3ccc(F)c(Cl)c3)ncnc2cc1OCC1CC1
Population Apoptotic (%) [1]: 48% and 35% | Population Fragmented Nuclei (%) [1]: 14% and 17% | Population Healthy Nuclei (%) [1]: 62% and 55% | Population Hoechst High Intensity Objects (%) [1]: 0% | Population Membrane Permeable-Phenotype (%) [1]: 10% and 15% | Population Mitochondria Different-Phenotype (%) [1]: 2% and 4% | Population Mitotic Cells (%) [1]: 51% and 65% | Population Normal (%) [1]: 100% | Population Pyknosed Nuclei (%) [1]: 22% and 26% | Population Tubulin-Different-Phenotype (%) [1]: 61% and 56% | Total Cell Count [1]: 189 and 225 | Population Apoptotic (%) [2]: 63% and 58% | Population Fragmented Nuclei (%) [2]: 19% and 20% | Population Healthy Nuclei (%) [2]: 47% and 51% | Population Hoechst High Intensity Objects (%) [2]: 0% | Population Membrane Permeable-Phenotype (%) [2]: 25% and 20% | Population Mitotic Cells (%) [2]: 36% and 41% | Population Normal (%) [2]: 100% | Population Pyknosed Nuclei (%) [2]: 33% and 27% | Population Tubulin-Different-Phenotype (%) [2]: 92% and 87% | Total Cell Count [2]: 209 and 264 | Population Apoptotic (%) [3]: 52% and 62% | Population Fragmented Nuclei (%) [3]: 17% and 20% | Population Healthy Nuclei (%) [3]: 60% and 64% | Population Hoechst High Intensity Objects (%) [3]: 1% and 0% | Population Membrane Permeable-Phenotype (%) [3]: 2% and 4% | Population Mitochondria Different-Phenotype (%) [3]: 7% and 12% | Population Mitotic Cells (%) [3]: 47% and 37% | Population Normal (%) [3]: 98% and 100% | Population Pyknosed Nuclei (%) [3]: 22% and 15% | Population Tubulin-Different-Phenotype (%) [3]: 75% and 62% | Total Cell Count [3]: 192 and 231 | Population Apoptotic (%) [4]: 91% and 85% | Population Fragmented Nuclei (%) [4]: 13% and 8% | Population Healthy Nuclei (%) [4]: 13% and 19% | Population Hoechst High Intensity Objects (%) [4]: 0% | Population Membrane Permeable-Phenotype (%) [4]: 14% and 16% | Population Mitochondria Different-Phenotype (%) [4]: 71% and 56% | Population Mitotic Cells (%) [4]: 8% and 14% | Population Normal (%) [4]: 99% | Population Pyknosed Nuclei (%) [4]: 72% and 71% | Population Tubulin-Different-Phenotype (%) [4]: 95% and 89% | Total Cell Count [4]: 154 and 190 | Population Apoptotic (%) [5]: 73% and 53% | Population Fragmented Nuclei (%) [5]: 28% and 25% | Population Healthy Nuclei (%) [5]: 59% and 63% | Population Hoechst High Intensity Objects (%) [5]: 0% | Population Membrane Permeable-Phenotype (%) [5]: 3% and 1% | Population Mitochondria Different-Phenotype (%) [5]: 10% and 8% | Population Mitotic Cells (%) [5]: 26% and 46% | Population Normal (%) [5]: 100% and 99% | Population Pyknosed Nuclei (%) [5]: 12% and 11% | Population Tubulin-Different-Phenotype (%) [5]: 68% and 45% | Total Cell Count [5]: 210 and 233 | Population Apoptotic (%) [6]: 92% and 94% | Population Fragmented Nuclei (%) [6]: 22% and 28% | Population Healthy Nuclei (%) [6]: 10% and 21% | Population Hoechst High Intensity Objects (%) [6]: 0% | Population Membrane Permeable-Phenotype (%) [6]: 41% and 38% | Population Mitochondria Different-Phenotype (%) [6]: 29% and 19% | Population Mitotic Cells (%) [6]: 7% and 5% | Population Normal (%) [6]: 100% | Population Pyknosed Nuclei (%) [6]: 67% and 49% | Population Tubulin-Different-Phenotype (%) [6]: 47% and 93% | Total Cell Count [6]: 168 and 145
